Laboratory results published in the M2OR odorant receptor database.

target: T1, OR1A1 (Homo sapiens) (UniProt Q9P1Q5); conditions: stereoisomer not certain
T1 sequence (whole entry): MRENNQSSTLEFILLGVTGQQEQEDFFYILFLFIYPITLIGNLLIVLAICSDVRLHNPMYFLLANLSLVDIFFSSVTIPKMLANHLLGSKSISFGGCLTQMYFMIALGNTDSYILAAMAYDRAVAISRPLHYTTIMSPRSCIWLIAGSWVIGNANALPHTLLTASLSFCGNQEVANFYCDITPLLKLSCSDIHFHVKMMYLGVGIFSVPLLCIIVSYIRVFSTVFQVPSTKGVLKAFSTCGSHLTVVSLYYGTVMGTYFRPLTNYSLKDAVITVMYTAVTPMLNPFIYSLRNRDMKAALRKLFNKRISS
In short: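 Whether a receptor–molecule pair is responsive (active) rests on the original authors' judgment that its measured signal was statistically different from baseline. Pairs without that judgment are non-responsive (inactive). Sources used varied assay methods, commonly transient luciferase assays in mammalian cell lines.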
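Note: active if original authors judged signal statistically different from baseline.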

SMILES | odorant receptor agonist call
CCCCCCCCCS | active
CC(C)CO | inactive
O=c1ccc2ccccc2o1 | inactive
CCCCCCCC(=O)OCC | inactive
C=C(C)C1CCC(C)C(=O)C1 (stereo unspecified) | active
CCCCCc1ccccn1 | active
C=C(C)C1CC=C(C)C(O)C1 (stereo unspecified) | active
CCCCOC=O | inactive
CCC(=O)C(C)=O | inactive
COc1nccnc1C(C)C | inactive
CCCCC1OC(=O)CC1C (stereo unspecified) | inactive
CCCCCCC=CC=O | inactive
CCOC(=O)CCSC | inactive
CCCC(=O)OCC | inactive
CC(=O)O | inactive
SCc1cccs1 | inactive
CCCCC=CC=O | inactive
SCCc1ccccc1 | active

SMILES | odorant receptor agonist call
CCC=CCCCCCC=O | active
CCCCCCCCC1CCC(=O)O1 (stereo unspecified) | inactive
C=C(C)C1CC=C(C)C(OC(C)=O)C1 (stereo unspecified) | inactive
CCCCCCCO | active
Cc1c[nH]c2ccccc12 | inactive
CC1=CCC2CC1C2(C)C (stereo unspecified) | inactive
CC(=O)C=CC1C(C)=CCCC1(C)C (stereo unspecified) | inactive
CC(=O)CC(=O)CC(C)C | active
CCCCCCCC(C)=O | active
CCCC(=O)OC | inactive
CCCCCCCC=CC=CC=O | inactive
CSSSC | inactive
CCCCCCCCCCO | active
C=CC(C)(O)CCC=C(C)CCC=C(C)C (stereo unspecified) | active
CC(C)=CCCC(C)CC(=O)O (stereo unspecified) | inactive
CCCC(=O)C(C)CC (stereo unspecified) | inactive
CCOC(=O)C1CCCCC1 | active
CC(C)CC=O | inactive
